By inhibition is commonly meant the percentage by which the read-out fell short of the control.

One data set has as its system Plasma. As to the kind of experiment: Fraction unbound in human plasma at 5 uM. It counts as ADME, cell-free. In a few lines:
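Human plasma protein binding was tested at 5 μM, reporting fraction unbound, fraction bound and recovery. The assay was run by a contract lab.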

Another data set addresses T1, CYP1A2 (Homo sapiens, UniProt P05177).
T1 sequence (P05177 whole entry): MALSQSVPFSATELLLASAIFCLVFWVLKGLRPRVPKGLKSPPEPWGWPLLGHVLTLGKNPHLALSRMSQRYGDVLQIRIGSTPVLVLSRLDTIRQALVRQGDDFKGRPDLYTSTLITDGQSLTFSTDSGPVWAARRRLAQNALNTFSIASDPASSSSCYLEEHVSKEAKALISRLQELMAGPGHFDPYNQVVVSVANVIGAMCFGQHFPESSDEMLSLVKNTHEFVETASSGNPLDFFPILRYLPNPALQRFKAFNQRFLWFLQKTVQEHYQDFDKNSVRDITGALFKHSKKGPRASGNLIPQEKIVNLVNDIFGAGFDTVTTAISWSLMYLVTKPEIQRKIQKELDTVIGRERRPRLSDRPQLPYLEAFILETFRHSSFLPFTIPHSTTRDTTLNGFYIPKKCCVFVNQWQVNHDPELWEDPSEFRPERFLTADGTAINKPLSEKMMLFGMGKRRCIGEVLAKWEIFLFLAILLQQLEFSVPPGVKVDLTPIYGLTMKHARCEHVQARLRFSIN
As to the kind of experiment: Inhibition of CYP1A2 at 30 uM. The format is ADME. In a few lines: (§1)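 CYP inhibition was tested at 3 and 30 μM and reported as percent inhibition. The assay was run by a contract lab.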

The target of data set [1] is T2, CYP2D6 (Homo sapiens, UniProt P10635). Nature of the data set: Inhibition of CYP2D6 at 30 uM. The format is ADME.
Data set [2] has as its target T2, CYP2D6. Nature of the data set: Inhibition of CYP2D6 at 3 uM. It counts as ADME.
In data set [3] the target is T3, CYP2C19 (Homo sapiens, UniProt P33261). Nature of the data set: Inhibition of CYP2C19 at 30 uM. The format is ADME. Put shortly:
as §1

Data set [4] concerns the target T3, CYP2C19. Nature of the data set: Inhibition of CYP2C19 at 3 uM. It counts as ADME. In a few lines:
as §1

The target of data set [5] is T4, CYP2C9 (Homo sapiens, UniProt P11712). As to the kind of experiment: Inhibition of CYP2C9 at 3 uM. It counts as ADME. Put shortly: as §1
Data set [6] addresses T4, CYP2C9. Nature of the data set: Inhibition of CYP2C9 at 30 uM. The format is ADME. In a few lines:
as §1

Data set [7] concerns the target T5, CYP3A4 (Homo sapiens, UniProt P08684). Nature of the data set: Inhibition of CYP3A4 at 30 uM using testosterone substrate. The format is ADME. The settings on record: probe testosterone.
Data set [8] addresses T5, CYP3A4. Nature of the data set: Inhibition of CYP3A4 at 30 uM using modazolam substrate. The format is ADME. The settings on record: probe midazolam (printed: modazolam).
Data set [9] is described as follows: Metabolic stability in human liver microsomes assessed as remaining parent compound at 1 uM after 1 hr in the absence of […]. The settings on record: read-out: Stability. It counts as ADME, Microsome. In a few lines: (§2)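 Human liver microsomes were incubated with test compound at 1 μM for 1 h. Percent parent remaining was measured with cofactor and in a cofactor-free control. The work was done by a contract lab.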

Data set [10] in a line: Metabolic stability in human liver microsomes assessed as remaining parent compound at 1 uM after 1 hr in the presence of […]. The settings on record: read-out: Stability. It counts as ADME, Microsome. In a few lines:
as §2
Background: Microsomes from liver hold many membrane-bound enzymes, among them those of drug oxidation.

Another data set has as its system HepG2. As to the kind of experiment: Genotoxicity in human HepG2 cells assessed as induction of DNA lesion at 100 uM after 24 hrs by comet assay. It counts as toxicity, cell-based. The settings on record: hepg2, 24 h. Put shortly:
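HepG2 cells were exposed to 100 μM for 24 h, with etoposide as positive control. Cells were embedded in agarose, lysed 2 h at 4°C at pH 10, unwound 40 min in alkali at pH >13 and electrophoresed at 25 V for 30 min at 4°C. After ethidium bromide staining, comet-tail nuclei were counted in >100 cells per field. Three independent experiments, one-way ANOVA.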

The subject of data set [11] is Mus musculus. Nature of the data set: Agonist activity at TrkB receptor in C57BL/J6 mouse brain assessed as TrkB phosphorylation at tyrosine 816 in hippocampus at 2.5 mg/kg, po […] by Western blotting analysis. Details: dose 2.5 mg/kg. It counts as functional, organism-based. Put shortly: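 Male C57BL/6J mice were gavaged with 2.5 mg/kg/day for 21 days, with saline vehicle controls. Hippocampus was collected after the behavioural tests, and BrdU at 100 mg/kg i.p. was given 2 h before sacrifice. Lysates were immunoblotted for p-TrkB, total TrkB and p-Akt, and the p-TrkB/TrkB ratio was determined. Two replicate experiments, Student's t-test.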
Background: Immunoblotting shows a protein as a band on a membrane.

The test system of data set [12] is Mus musculus. As to the kind of experiment: Agonist activity at TrkB receptor in C57BL/J6 mouse brain assessed as Akt phosphorylation at serine 473 in hippocampus at 2.5 mg/kg, po after 2 hrs by immunoblotting analysis. It counts as functional, organism-based. Details: dose 2.5 mg/kg.
Data set [13] concerns Mus musculus. Nature of the data set: Agonist activity at TrkB receptor in C57BL/J6 mouse brain assessed as TrkB phosphorylation at tyrosine 816 in hippocampus at 2.5 mg/kg, po after 2 hrs by immunoblotting analysis. Details: dose 2.5 mg/kg. It counts as functional, organism-based.
The test system of data set [14] is Mus musculus. Nature of the data set: Toxicity in C57BL/J6 mouse assessed as increase in locomotion at 2.5 mg/kg, po administered qd for 21 days by locomotor activity assay. The format is organism-based. The arrangement: dose 2.5 mg/kg, route oral. As to conditions: in vivo, 504 h. In a few lines:
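Male C57BL/6J mice were given compound or saline vehicle by oral gavage once daily for 21 days, with forced swim and tail suspension tests also run. Ambulations (consecutive photobeam breaks) were recorded in automated locomotor chambers for 2 h, binned at 30 min intervals.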

Data set [15] relates to Mus musculus. As to the kind of experiment: Antidepressant activity in C57BL/J6 mouse assessed as reduction of immobility at 2.5 mg/kg, po administered qd for 21 days recorded in last 4 mins by forced swim test. The format is functional. In a few lines:
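Male C57BL/6J mice, 2–3 months old, were gavaged daily for 21 days with drug (5 or 2.5 mg/kg) or saline and adapted to the test room for 2 days. With no preswim, each mouse was placed for 6 min in a 16-cm cylinder of 24 °C water, 14 cm deep. Immobility in the last 4 min was scored blind and compared by unpaired t-test (n=6 or 8).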

Data set [16] relates to Mus musculus. As to the kind of experiment: Agonist activity at TrkB receptor in C57BL/J6 mouse brain assessed as TrkB phosphorylation at tyrosine 816 in hippocampus at 1 mg/kg, po after 2 hrs by immunoblotting analysis. The arrangement: dose 1 mg/kg. The format is functional, organism-based. In a few lines: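 Hippocampus from male C57BL/6J mice was taken 2 h after a single 1 mg/kg oral dose. Brain was homogenised and ultracentrifuged, and 40 μg supernatant was immunoblotted for p-TrkB, p-Akt and p-MAPK.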

Data set [17] has as its target BDNF/NT-3 growth factors receptor (Rattus norvegicus) (UniProt Q63604). As to the kind of experiment: Agonist activity at TrkB receptor in rat primary neurons assessed as Akt phosphorylation at 500 nM after 15 mins by immunoblotting analysis. It counts as functional. Put shortly: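 Primary cortical cultures from E17 rat embryos were exposed to 500 nM for 15 min. Lysates were immunoblotted for p-TrkB and p-Akt (20 μg per lane). Two replicate experiments.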

Data set [18] relates to Mus musculus. Nature of the data set: Antidepressant activity in C57BL/J6 mouse assessed as reduction of immobility at 2.5 mg/kg, po administered qd for 21 days by tail suspension test. It counts as functional, organism-based. The arrangement: dose 2.5 mg/kg. Put shortly:
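Male C57BL/6J mice were gavaged once daily for 21 days with 2.5 mg/kg or saline vehicle, then tested for immobility during tail suspension. n=8, Student's t-test.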

Data set [19] deals with Mus musculus. Nature of the data set: Agonist activity at TrkB receptor in C57BL/J6 mouse brain assessed as TrkB phosphorylation at tyrosine 816 in dentate gyrus at 2.5 mg/kg, po administered qd for 21 days by immunohistochemical staining. The arrangement: dose 2.5 mg/kg. The format is functional, organism-based. Put shortly:
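Mice were gavaged with 2.5 mg/kg/day for 21 days and perfused with 4% paraformaldehyde. Paraffin sections of 6 μm had antigen retrieval by boiling in 10 mM citrate, pH 6.0. Sections were stained with anti-p-TrkB 816 at 1:300 and anti-TrkB at 1:50, with fluorescent secondaries and DAPI, and dentate gyrus was examined.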

Active and inactive are the calls of the source. The rule behind the calls is not given here.

T4 sequence (P11712 whole entry): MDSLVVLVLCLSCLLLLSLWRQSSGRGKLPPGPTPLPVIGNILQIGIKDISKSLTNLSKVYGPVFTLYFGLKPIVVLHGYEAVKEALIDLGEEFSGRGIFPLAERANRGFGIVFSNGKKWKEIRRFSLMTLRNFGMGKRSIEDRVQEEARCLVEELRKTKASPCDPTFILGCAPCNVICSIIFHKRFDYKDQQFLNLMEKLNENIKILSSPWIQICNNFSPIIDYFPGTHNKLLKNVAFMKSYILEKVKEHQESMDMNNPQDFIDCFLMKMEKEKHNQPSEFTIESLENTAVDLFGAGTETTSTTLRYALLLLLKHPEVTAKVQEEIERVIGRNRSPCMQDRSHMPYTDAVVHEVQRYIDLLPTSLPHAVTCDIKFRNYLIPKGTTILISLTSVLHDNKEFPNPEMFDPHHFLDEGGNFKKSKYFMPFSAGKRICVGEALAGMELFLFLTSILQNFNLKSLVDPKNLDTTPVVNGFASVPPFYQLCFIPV
T3 sequence (P33261 whole entry): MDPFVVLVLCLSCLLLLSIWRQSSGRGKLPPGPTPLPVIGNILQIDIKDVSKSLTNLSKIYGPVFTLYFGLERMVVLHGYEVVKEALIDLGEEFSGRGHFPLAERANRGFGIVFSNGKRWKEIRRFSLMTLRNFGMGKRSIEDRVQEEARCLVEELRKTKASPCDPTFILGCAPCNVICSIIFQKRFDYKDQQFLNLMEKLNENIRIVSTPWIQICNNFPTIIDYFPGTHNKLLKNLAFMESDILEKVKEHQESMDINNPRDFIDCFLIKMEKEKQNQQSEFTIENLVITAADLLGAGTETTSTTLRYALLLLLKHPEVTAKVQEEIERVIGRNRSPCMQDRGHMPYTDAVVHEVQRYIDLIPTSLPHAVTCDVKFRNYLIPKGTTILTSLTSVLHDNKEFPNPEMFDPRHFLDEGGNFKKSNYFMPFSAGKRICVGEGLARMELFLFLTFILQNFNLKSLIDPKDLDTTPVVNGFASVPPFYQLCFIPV
T5 sequence (P08684 whole entry): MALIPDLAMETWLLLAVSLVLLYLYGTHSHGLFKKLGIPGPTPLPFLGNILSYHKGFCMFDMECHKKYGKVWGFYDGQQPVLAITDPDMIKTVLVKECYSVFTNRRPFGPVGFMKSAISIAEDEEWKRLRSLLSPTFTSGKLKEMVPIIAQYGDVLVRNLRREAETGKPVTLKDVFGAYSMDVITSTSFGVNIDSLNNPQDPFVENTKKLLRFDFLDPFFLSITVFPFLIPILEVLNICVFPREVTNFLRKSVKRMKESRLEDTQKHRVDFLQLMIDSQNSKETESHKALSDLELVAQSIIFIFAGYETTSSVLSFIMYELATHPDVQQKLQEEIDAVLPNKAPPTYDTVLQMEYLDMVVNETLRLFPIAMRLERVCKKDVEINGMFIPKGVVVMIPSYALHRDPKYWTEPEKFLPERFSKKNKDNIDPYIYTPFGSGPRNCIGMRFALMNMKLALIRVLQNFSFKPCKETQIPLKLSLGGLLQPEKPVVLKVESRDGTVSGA
T2 sequence (P10635 whole entry): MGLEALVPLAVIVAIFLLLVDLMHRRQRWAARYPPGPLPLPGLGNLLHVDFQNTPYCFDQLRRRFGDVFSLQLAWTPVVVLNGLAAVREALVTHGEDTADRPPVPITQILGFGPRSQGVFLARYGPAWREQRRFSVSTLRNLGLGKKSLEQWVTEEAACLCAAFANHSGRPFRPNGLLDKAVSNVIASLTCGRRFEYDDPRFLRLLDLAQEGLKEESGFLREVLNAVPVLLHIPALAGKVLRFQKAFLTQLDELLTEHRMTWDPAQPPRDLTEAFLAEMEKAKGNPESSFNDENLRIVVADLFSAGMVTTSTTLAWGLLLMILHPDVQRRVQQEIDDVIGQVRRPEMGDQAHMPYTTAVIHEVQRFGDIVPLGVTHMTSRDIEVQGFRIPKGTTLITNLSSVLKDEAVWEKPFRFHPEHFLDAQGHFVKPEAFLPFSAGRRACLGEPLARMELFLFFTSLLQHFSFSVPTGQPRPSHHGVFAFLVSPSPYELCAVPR
BDNF/NT-3 growth factors receptor (Rattus norvegicus), sequence (Q63604 whole entry): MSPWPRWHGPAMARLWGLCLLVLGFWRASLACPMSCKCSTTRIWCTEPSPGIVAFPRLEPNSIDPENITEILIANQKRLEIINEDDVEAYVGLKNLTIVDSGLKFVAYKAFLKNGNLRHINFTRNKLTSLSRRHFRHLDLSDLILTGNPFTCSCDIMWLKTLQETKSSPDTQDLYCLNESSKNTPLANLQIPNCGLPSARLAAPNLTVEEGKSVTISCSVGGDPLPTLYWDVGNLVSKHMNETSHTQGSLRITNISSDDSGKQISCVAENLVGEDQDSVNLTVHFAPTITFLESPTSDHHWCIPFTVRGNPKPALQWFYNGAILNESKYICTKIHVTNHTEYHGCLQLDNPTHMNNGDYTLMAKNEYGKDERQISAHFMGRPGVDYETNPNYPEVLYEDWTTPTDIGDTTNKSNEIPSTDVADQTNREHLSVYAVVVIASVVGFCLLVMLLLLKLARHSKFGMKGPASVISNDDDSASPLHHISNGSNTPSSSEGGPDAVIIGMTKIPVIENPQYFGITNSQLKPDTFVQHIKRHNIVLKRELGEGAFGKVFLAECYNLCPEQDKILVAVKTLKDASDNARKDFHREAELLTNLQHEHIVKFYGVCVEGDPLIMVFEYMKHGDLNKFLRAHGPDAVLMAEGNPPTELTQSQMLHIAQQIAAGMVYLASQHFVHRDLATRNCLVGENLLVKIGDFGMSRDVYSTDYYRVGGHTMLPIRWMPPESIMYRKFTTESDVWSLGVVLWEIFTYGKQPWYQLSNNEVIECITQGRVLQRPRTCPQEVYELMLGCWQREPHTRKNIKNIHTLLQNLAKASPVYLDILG

`O=c1cc(-c2ccc(N3CCCC3)cc2)oc2c1ccc1cc[nH]c12` had a Fu in the data set with Plasma of 0.07%. In addition, the inhibition at 30 µM at CYP1A2 is 75.9%; against CYP2D6 [1] it was 81.6%; against CYP2C19 [3], 90%; at CYP2C9 [6] it was 52.9%; against CYP3A4 [7] it was 18.7%; against CYP3A4 [8], 48.1%. Besides, the inhibition at 3 µM was determined as 7.2% against CYP2D6 [2], 16.2% against CYP2C19 [4] and 11.9% against CYP2C9 [5]. For the same compound, the remaining at 1 h, 1 µM in [9] amounted to 79.6%; in data set [10] it was 1.2%. Moreover, the Activity result with HepG2 and with Mus musculus [14] was “Non-toxic” each time. In addition, the result (in the data set on Mus musculus [11]; in the data set with Mus musculus [12]; in the data set on Mus musculus [13]; in the data set with Mus musculus [16]; in data set [17]; in the data set with Mus musculus [19]) was Active. For the same compound, the result in the data set on Mus musculus [15] and with Mus musculus [18] was inactive.

With `Cc1nc2ccc3c(=O)cc(-c4ccc(N5CCCC5)cc4)oc3c2[nH]1`, the Fu in the data set on Plasma is given as 0.03%. Moreover, the inhibition at 30 µM on CYP1A2 is 66.1%; at CYP2D6 [1], 32%; against CYP2C19 [3], 57.7%; against CYP2C9 [6], 73.6%; on CYP3A4 [7] it was 43.3%; against CYP3A4 [8], 40.5%. Also, the figures for the inhibition at 3 µM at CYP2D6 [2], against CYP2C19 [4] and at CYP2C9 [5] were 8.7%, 11.1% and 12.4%, respectively. Moreover, the remaining at 1 h, 1 µM was 92.2% in data set [9] and 25.4% in [10]. In addition, the figures for the Activity entry in the data set with HepG2, in the data set on Mus musculus [14] and with Mus musculus [15] were “Non-toxic”, “Non-toxic” and 45%, respectively. Moreover, the outcome (with Mus musculus [11]; with Mus musculus [12]; in the data set with Mus musculus [13]; in the data set on Mus musculus [16]; in data set [17]; with Mus musculus [18]) was Active. Also, in the data set on Mus musculus [19], the outcome was Active.
